# ChEMBL document CHEMBL1135676, “Comparative molecular field analysis of substrates for an aryl sulfotransferase based on catalytic mechanism and protein homology modeling” (J Med Chem, 2002)
# How the values were obtained:
# [1] = substrate: CCCN(O)c1ccccc1; assay: (§1) Apparent Michaelis constant (Km) against Arylsulfotransferase (AST IV)
# Procedure, shortened: (§2)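 Recombinant rat hepatic AST IV, expressed in E. coli and purified. Each reaction held 1.0 μg enzyme, 0.2 mM PAPS, 8.3 mM 2-mercaptoethanol, varying substrate and 0.25 M potassium phosphate at pH 7.0. Mixtures were preincubated 2 min at 37 °C, started with enzyme, run 10 min at 37 °C and stopped with methanol. Substrate-dependent PAP formation was read by HPLC and corrected with substrate-free controls. kcat is in min⁻¹ and apparent Km in M.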
# [2] = substrate: ONc1ccccc1; assay: as §1; procedure, shortened: as §2
# [3] = substrate: CCCCCCCc1ccc(CO)cc1; assay: as §1; procedure, shortened: as §2
# [4] = substrate: CCCC[C@H](O)c1ccccc1; assay: as §1; procedure, shortened: as §2
# [5] = substrate: OCc1ccc2ccccc2c1; assay: as §1; procedure, shortened: as §2
# [6] = substrate: C[C@H](O)c1ccccc1; assay: as §1; procedure, shortened: as §2
# [7] = substrate: OCc1ccccc1; assay: as §1; procedure, shortened: as §2
# [8] = substrate: OCc1c[nH]c2ccccc12; assay: as §1; procedure, shortened: as §2
# [9] = substrate: ONc1ccc(Cl)cc1; assay: as §1; procedure, shortened: as §2
# [10] = substrate: Cc1ccc(O)cc1; assay: as §1; procedure, shortened: as §2
# [11] = substrate: CCCCCCCCCc1ccc(O)cc1; assay: as §1; procedure, shortened: as §2
# [12] = substrate: CCCCCCCc1ccc(O)cc1; assay: as §1; procedure, shortened: as §2
# [13] = substrate: CCCCc1ccc(CO)cc1; assay: as §1; procedure, shortened: as §2
# [14] = substrate: CN(O)c1ccccc1; assay: as §1; procedure, shortened: as §2
# [15] = substrate: CCCc1ccc(O)cc1; assay: as §1; procedure, shortened: as §2
# [16] = substrate: CCC[C@H](O)c1ccccc1; assay: as §1; procedure, shortened: as §2
# [17] = substrate: CN[C@H](C)[C@H](O)c1ccccc1; assay: as §1; procedure, shortened: as §2
# [18] = substrate: CCN(O)c1ccccc1; assay: as §1; procedure, shortened: as §2
# [19] = substrate: CN[C@@H](C)C(O)c1ccccc1; assay: as §1; procedure, shortened: as §2
# [20] = substrate: CC(=O)Nc1ccc(O)cc1; assay: as §1; procedure, shortened: as §2
# [21] = substrate: OCc1cccc2ccccc12; assay: as §1; procedure, shortened: as §2
# [22] = substrate: [H][C@]12CC3(c4ccc(O)cc4)C[C@]([H])(C1)C[C@@]([H])(C3)C2; assay: as §1; procedure, shortened: as §2
# [23] = substrate: Cc1ccc(CO)cc1; assay: as §1; procedure, shortened: as §2
# [24] = substrate: O=[N+]([O-])c1ccc(O)c(Cl)c1; assay: as §1; procedure, shortened: as §2
# [25] = substrate: COC(=O)[C@@H](N)Cc1ccc(O)cc1; assay: as §1; procedure, shortened: as §2
# [26] = substrate: OC1CCCc2ccccc21; assay: as §1; procedure, shortened: as §2
# [27] = substrate: OCc1ccoc1; assay: as §1; procedure, shortened: as §2
# [28] = substrate: CC[C@H](O)c1ccccc1; assay: as §1; procedure, shortened: as §2
# [29] = substrate: CC(C)[C@H](O)c1ccccc1; assay: as §1; procedure, shortened: as §2
# [30] = substrate: O=[N+]([O-])c1ccc(CO)cc1; assay: as §1; procedure, shortened: as §2
# [31] = substrate: CCCCc1ccc(O)cc1; assay: as §1; procedure, shortened: as §2
# [32] = substrate: CCCCCCc1ccc(CO)cc1; assay: as §1; procedure, shortened: as §2
# [33] = substrate: CCCc1ccc(CO)cc1; assay: as §1; procedure, shortened: as §2
# [34] = molecular target: Aryl sulfotransferase IV (Rattus norvegicus); assay: as §1; procedure, shortened: as §2
# [35] = substrate: CCCCCc1ccc(CO)cc1; assay: as §1; procedure, shortened: as §2
# [36] = substrate: CCCCC[C@H](O)c1ccccc1; assay: as §1; procedure, shortened: as §2
# [37] = substrate: CCc1ccc(O)cc1; assay: as §1; procedure, shortened: as §2
# [38] = substrate: O=C(CBr)Nc1ccc(O)cc1; assay: as §1; procedure, shortened: as §2
# [39] = substrate: CCCCCc1ccc(O)cc1; assay: as §1; procedure, shortened: as §2
# [40] = substrate: C[C@@H](O)c1ccccc1; assay: as §1; procedure, shortened: as §2
# [41] = substrate: Oc1ccc(-c2ccccc2)cc1; assay: as §1; procedure, shortened: as §2
# [42] = substrate: CCCCCC[C@H](O)c1ccccc1; assay: as §1; procedure, shortened: as §2
# [43] = substrate: Oc1ccc2ccccc2c1; assay: not read
# [44] = substrate: Oc1ccccc1; assay: not read
protein,measurement,setting,value
Sulfotransferase 1A1 (Rattus norvegicus) (protein) MEFSRPPLVHVKGIPLIKYFAETIGPLQNFTAWPDDLLISTYPKSGTTWMSEILDMIYQGGKLEKCGRAPIYARVPFLEFKCPGVPSGLETLEETPAPRLLKTHLPLSLLPQSLLDQKVKVIYIARNAKDVVVSYYNFYNMAKLHPDPGTWDSFLENFMDGEVSYGSWYQHVKEWWELRHTHPVLYLFYEDIKENPKREIKKILEFLGRSLPEETVDSIVHHTSFKKMKENCMTNYTTIPTEIMDHNVSPFMRKGTTGDWKNTFTVAQNERFDAHYAKTMTDCDFKFRCEL,Km,[1],161 µM
same,Vmax,[1],0.0986 µM/min
same,Km,[2],230 µM
same,Vmax,[2],0.043 µM/min
same,Km,[3],410 µM
same,Vmax,[3],0.133 µM/min
same,Km,[4],10 µM
same,Vmax,[4],0.0305 µM/min
same,Km,[5],26 µM
same,Vmax,[5],0.0776 µM/min
same,Km,[6],250 µM
same,Vmax,[6],0.0337 µM/min
same,Km,[7],50 µM
same,Vmax,[7],0.0305 µM/min
same,Km,[8],29 µM
same,Vmax,[8],0.0332 µM/min
same,Km,[9],26 µM
same,Vmax,[9],0.035 µM/min
same,Km,[10],10 µM
same,Vmax,[10],0.32 µM/min
same,Km,[11],109 µM
same,Vmax,[11],0.091 µM/min
same,Km,[12],61 µM
same,Vmax,[12],0.132 µM/min
same,Km,[13],30 µM
same,Vmax,[13],0.13 µM/min
same,Km,[14],119 µM
same,Vmax,[14],0.085 µM/min
same,Km,[15],6 µM
same,Vmax,[15],0.427 µM/min
same,Km,[16],360 µM
same,Vmax,[16],0.0085 µM/min
same,Km,[17],11000 µM
same,Vmax,[17],0.0404 µM/min
same,Km,[18],650 µM
same,Vmax,[18],0.273 µM/min
same,Km,[19],6990 µM
same,Vmax,[19],0.0225 µM/min
same,Km,[20],92 µM
same,Vmax,[20],0.181 µM/min
same,Km,[21],30 µM
same,Vmax,[21],0.026 µM/min
same,Km,[22],1 µM
same,Vmax,[22],0.0472 µM/min
same,Km,[23],600 µM
same,Vmax,[23],0.508 µM/min
same,Km,[24],5 µM
same,Vmax,[24],0.028 µM/min
same,Km,[25],4000 µM
same,Vmax,[25],0.35 µM/min
same,Km,[26],30 µM
same,Vmax,[26],0.0287 µM/min
same,Km,[27],960 µM
same,Vmax,[27],0.0102 µM/min
same,Km,[28],240 µM
same,Vmax,[28],0.0099 µM/min
same,Km,[29],1360 µM
same,Vmax,[29],0.0061 µM/min
same,Km,[30],199 µM
same,Vmax,[30],0.0206 µM/min
same,Km,[31],5 µM
same,Vmax,[31],0.296 µM/min
same,Km,[32],30 µM
same,Vmax,[32],0.0967 µM/min
same,Km,[33],40 µM
same,Vmax,[33],0.178 µM/min
same,Km,[34],60 µM
same,Vmax,[34],0.182 µM/min
same,Km,[35],20 µM
same,Vmax,[35],0.109 µM/min
same,Km,[36],7 µM
same,Vmax,[36],0.0021 µM/min
same,Km,[37],10 µM
same,Vmax,[37],0.41 µM/min
same,Km,[38],22 µM
same,Vmax,[38],0.095 µM/min
same,Km,[39],9 µM
same,Vmax,[39],0.208 µM/min
same,Km,[40],1730 µM
same,Vmax,[40],0.0206 µM/min
same,Km,[41],91 µM
same,Vmax,[41],0.212 µM/min
same,Km,[42],20 µM
same,Vmax,[42],0.0052 µM/min
same,Km,[43],8 µM
same,Vmax,[43],1.13 µM/min
same,Km,[44],19 µM
same,Vmax,[44],0.35 µM/min
